{"source": "ChEMBL document CHEMBL3046144", "about": "“Insecticidal and fumigant activities of Cinnamomum cassia bark-derived materials against Mechoris ursulus (Coleoptera: attelabidae)” (2000)", "assay_type_in_all_cases": "functional", "key": {"Attelabidae [1]": {"tested_on": "Attelabidae", "assay": "Insecticidal activity against Mechoris ursulus assessed as mortality at 5 mg/paper at 25 +/- 1 degC measured after 48 hr by filter paper diffusion method", "summary_of_the_method": "(§1)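 M. ursulus larvae. Compound in 1 mL acetone applied to a filter paper (50-mm diameter), dried in a hood 2 min, then placed in the bottom of a polyethylene cup with the larvae. Controls got 1 mL acetone. Held at 25 ± 1 °C, 50-60% RH, 16L:8D. Run in triplicate, mean ± SE.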"}, "Attelabidae [2]": {"tested_on": "Attelabidae", "assay": "Insecticidal activity against Mechoris ursulus assessed as mortality at 1 mg/paper at 25 +/- 1 degC measured after 48 hr by filter paper diffusion method", "summary_of_the_method": "as §1"}, "Attelabidae [3]": {"tested_on": "Attelabidae", "assay": "Insecticidal activity against Mechoris ursulus assessed as mortality at 2.5 mg/paper at 25 +/- 1 degC measured after 48 hr by filter paper diffusion method", "summary_of_the_method": "as §1"}}, "data": [{"smiles": "OC/C=C/c1ccccc1", "note": "[CINNAMIC ALCOHOL]", "values": [{"measurement": "mortality", "setting": "Attelabidae [1]", "value": 50, "unit": "%"}]}, {"smiles": "O=C/C=C/c1ccccc1", "note": "[CINNAMALDEHYDE]", "values": [{"measurement": "mortality", "setting": "Attelabidae [2]", "value": 83.3, "unit": "%"}, {"measurement": "mortality", "setting": "Attelabidae [3]", "value": 100, "unit": "%"}, {"measurement": "mortality", "setting": "Attelabidae [1]", "value": 100, "unit": "%"}]}, {"smiles": "O=C(O)/C=C/c1ccccc1", "note": "[CINNAMIC ACID]", "values": [{"measurement": "mortality", "setting": "Attelabidae [2]", "value": 53.3, "unit": "%"}, {"measurement": "mortality", "setting": "Attelabidae [3]", "value": 73.3, "unit": "%"}, {"measurement": "mortality", "setting": "Attelabidae [1]", "value": 86.7, "unit": "%"}]}, {"smiles": "C=CCc1ccc(O)c(OC)c1", "note": "[EUGENOL]", "values": [{"measurement": "mortality", "setting": "Attelabidae [2]", "value": 66.7, "unit": "%"}, {"measurement": "mortality", "setting": "Attelabidae [3]", "value": 90, "unit": "%"}, {"measurement": "mortality", "setting": "Attelabidae [1]", "value": 100, "unit": "%"}]}, {"smiles": "O=Cc1ccccc1O", "note": "[SALICYLADEHYDE]", "values": [{"measurement": "mortality", "setting": "Attelabidae [2]", "value": 74.4, "unit": "%"}, {"measurement": "mortality", "setting": "Attelabidae [3]", "value": 88.9, "unit": "%"}, {"measurement": "mortality", "setting": "Attelabidae [1]", "value": 100, "unit": "%"}]}]}
